# CaV13 ICDI inh = Disruptors of the CACNA1D IQ motif to Ca2+-dependent inactivation inhibitor domain association, primary screening, Förster resonance energy transfer in intact living …; actives 0.098% (n = 340,000); HEK cells, CFP/YFP FRET ICDI-IQ, plate reader, 10 min; percent FRET-ratio fall versus neutral wells; inhibition, % at 12.3 µM;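 active means mean replicate inhibition of at least 30% and at least 1% of replicates passing that level; inconclusive means only one of the two criteria is met; inactive means neither criterion is met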;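 further: 0% = median of the neutral control wells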
# HDAC3 inhib = human HDAC3 inhibition | AID 2718 | actives 0.15% (n = 320,000) | recombinant HDAC3, fluorogenic peptide/trypsin coupled, fluorescence | inhibition, % at 8.3 µM | O15379; in the data active means inhibition above about 26%, passing the limit was not always enough; inconclusive means no clear call, values can overlap the other calls
# Runt-SMMHC FRET = Runt domain-CBFb-SMMHC interaction inhibition | Cerulean-Runt/Venus-CBFb-SMMHC FRET ratio 530/480, 1 h | Q01196+Q13951 | actives 0.74% (n = 220,000) | inhibition, % at 20 µM | AID 1434;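 active means mean inhibition across duplicate retests at 20 µM reaching about 50%, limit read from the data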;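 further: 0% = DMSO wells and 100% = wells with excess untagged CBFb-SMMHC; inhibitors lower the FRET ratio by blocking Runt binding to CBFb-SMMHC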
# Runt-CBFb FRET = inhibitors of human RUNX1 Runt domain binding to CBFb; Q01196+Q13951; inhibition, % at 20 µM; actives 0.46% (n = 220,000); AID 1496; Cerulean-Runt/Venus-CBFb FRET ratio 530/480, 1 h;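 active means inhibition over about 50% at 20 µM in the single-dose screen, limit read from the data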;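 further: 0% = DMSO wells and 100% = excess unlabeled CBFb competitor control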
#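 Assay system: Cerulean-tagged RUNX1 Runt domain (FRET donor) fusion protein / Amount: 100 nM each of Venus-CBFb and Cerulean-Runt domain / Medium: Tris buffer pH 7.5 with salts and BSA / Also added: Venus-CBFb 100 nM / Schedule: 1 h complex formation plus 1 h compound treatment, room temperature / Signal: FRET fluorescence / Read-out: loss of energy transfer signal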
# RanGTP-Imp inh = disruptors of Ran-importin-beta complex formation – biochemical, FRET, CFP-Ran, YFP-importin-beta, homogeneous, primary screen. actives 1.1% (n = 300,000). inhibition, % (test concentration not listed). AID 2216. cell-free CFP-Ran/YFP-importin-beta FRET ratio;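 active means more than half of the replicate wells show a fall in the fluorescence ratio signal beyond about 16%, limit read from the data, passing the limit was not always enough; inconclusive means exactly half of the replicate wells pass the set limit; inactive means fewer than half of replicates pass the limit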;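 further: 0% = DMSO wells and 100% = Ran loaded with GDP instead of GTP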
# LANA-H2A inh = blocks KSHV LANA binding to histone H2A/H2B | inhibition, % (test concentration not listed) | Q9QR71 | cell-free LANA-H2A/H2B peptide, fluorescence polarization | actives 0.6% (n = 320,000); in the data active means inhibition mostly above about 10%, no sharp cut-off; inactive means mostly below about 6.7%
# Target sequence (Q9QR71 whole entry, looked up): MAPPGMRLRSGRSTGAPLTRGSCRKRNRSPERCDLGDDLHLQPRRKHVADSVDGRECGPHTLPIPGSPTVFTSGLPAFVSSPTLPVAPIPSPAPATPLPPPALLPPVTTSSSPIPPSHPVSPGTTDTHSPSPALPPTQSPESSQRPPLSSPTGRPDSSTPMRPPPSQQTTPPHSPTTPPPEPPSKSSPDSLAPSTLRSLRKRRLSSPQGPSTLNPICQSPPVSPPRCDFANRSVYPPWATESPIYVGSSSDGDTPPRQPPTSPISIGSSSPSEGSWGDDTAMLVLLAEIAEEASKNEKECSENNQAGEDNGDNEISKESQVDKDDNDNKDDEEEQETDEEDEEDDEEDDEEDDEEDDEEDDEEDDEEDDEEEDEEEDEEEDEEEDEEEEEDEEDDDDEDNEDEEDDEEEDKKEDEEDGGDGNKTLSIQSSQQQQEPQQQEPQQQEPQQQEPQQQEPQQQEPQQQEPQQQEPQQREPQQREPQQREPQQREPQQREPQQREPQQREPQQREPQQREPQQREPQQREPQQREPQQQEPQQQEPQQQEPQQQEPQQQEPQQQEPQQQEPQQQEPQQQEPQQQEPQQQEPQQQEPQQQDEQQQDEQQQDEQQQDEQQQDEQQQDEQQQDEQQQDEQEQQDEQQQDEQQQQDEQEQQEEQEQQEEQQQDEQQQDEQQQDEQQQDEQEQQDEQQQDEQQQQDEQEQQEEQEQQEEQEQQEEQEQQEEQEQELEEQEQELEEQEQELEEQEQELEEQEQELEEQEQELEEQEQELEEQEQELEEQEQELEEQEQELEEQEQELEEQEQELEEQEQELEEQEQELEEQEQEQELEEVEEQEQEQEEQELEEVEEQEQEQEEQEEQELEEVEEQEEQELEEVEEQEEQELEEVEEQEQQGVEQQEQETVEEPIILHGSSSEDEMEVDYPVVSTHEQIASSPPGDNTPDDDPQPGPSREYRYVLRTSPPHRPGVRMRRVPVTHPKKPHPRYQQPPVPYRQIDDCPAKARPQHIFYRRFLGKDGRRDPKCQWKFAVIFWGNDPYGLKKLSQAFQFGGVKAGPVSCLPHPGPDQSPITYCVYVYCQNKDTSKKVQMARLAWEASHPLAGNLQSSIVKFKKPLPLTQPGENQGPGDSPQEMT
# YIC FRET counter = counter-screen: alters YIC FRET probe signal; AID 435026; shares compounds with RanGTP-Imp inh; actives 40% (n = 1,000); IC50, µM; Purified YIC probe, intramolecular FRET ratio YFP/CFP;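 active means fitted half-maximal inhibitory concentration no more than tenfold above the top dose tested; inconclusive means flat fit with 30 to 70% activity, or poor fit; inactive means half-maximal concentration beyond tenfold above the top dose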
# Numbers without * were called inactive; u = inconclusive; x = not tested or not shown. The list is not random: actives were taken first. Their share in the collection is about 1.9%.
SMILES,CaV13 ICDI inh,HDAC3 inhib,Runt-SMMHC FRET,Runt-CBFb FRET,RanGTP-Imp inh,LANA-H2A inh,YIC FRET counter
CCc1nc(N)c(C#N)c(-c2ccc(F)cc2)c1C,x,-2.4,1.1,1.0,22.8*,1.0,>50
C/C=C1\NC(=O)[C@H](C)NC(=O)[C@@H](NC(=O)[C@H](Cc2ccc(O)cc2)NC(=O)[C@@H](NC(=O)/C(C)=C/C)C(C)C)[C@@H](C)OC(=O)[C@H](CC(C)C)NC(=O)[C@@H](CCC(=O)O)NC1=O,-7.3,x,x,x,x,x,x
CC(=O)CSc1nc2nccnc2[nH]1,-6.4,x,x,x,x,x,x
N=c1oc2ccccc2cc1C(=O)Nc1ccc(F)cc1,-4.1,-5.3,x,x,-2.8,2.1,x
CCCCN1CC[C@H]2C=CC[C@@H](C(=O)N3CCN(c4ccccc4)CC3)[C@H]2C1=O,-9.6,-0.3,x,x,-2.8,1.2,x
CCC1CCCCN1C(=O)COc1cccc2c1CCN(C)C2=O (stereo not given),-6.4,2.2,-0.6,0.4,18.3*,0.7,>50
O=C(Cn1nnc(-c2ccncc2)n1)NCCc1ccccc1,-7.0,-9.6,-4.3,0.4,18.2*,-1.7,>50
COc1cc(S(=O)(=O)NCCCN2CCOCC2)ccc1Cl,-5.0,x,2.9,1.2,17.4*,2.5,>50
COc1ccc(CNc2ccc3c(c2)ncn3-c2ccccc2OC)cc1,x,-0.5,6.6,5.7,29.1*,5.5,>50
Cc1c(N=Cc2c(O)n(Cc3ccco3)c(=O)c3ccccc23)c(=O)n(-c2ccccc2)n1C,-12.7,0.3,-104.1,-64.6,21.9*,9.8,22.7*
CC(C)c1ccccc1NC(=O)C1C2C=CC(C2)C1C(=O)O (stereo not given),-4.4,5.7,x,x,24.2*,-0.5,>50
COc1ccccc1C#Cc1ccc2c(=O)c3ccccc3n(C)c2c1,-5.2,5.0,x,x,39.9*,-0.5,0.721*
Cc1nc(CCNC(=O)Cc2ccc(F)cc2)cs1,5.0,1.3,2.8,-0.5,-1.7,-5.6,x
Cc1ccccc1-n1cnc2cc(NCc3cccs3)ccc21,x,-4.3,5.6,0.5,22.3*,-1.7,>50
COc1cccc(-c2ccc(NC(=O)C3CCCN(Cc4ccco4)C3)cc2)c1 (stereo not given),-1.4,3.6,x,x,-0.7,3.1,x
O=C(O)C(Cc1ccc(O)c([N+](=O)[O-])c1)N1C(=O)c2ccccc2C1=O (stereo not given),-9.8,x,x,x,x,x,x
NNc1nc2sc3c(c2c(=O)n1C1CCCCC1)CCN(Cc1ccccc1)C3,-5.1,7.6,54.4*,74.4*,28.3*,1.2,0.918*
Cc1cc(C2C(C#N)=C(N)SC(N)=C2C#N)c(C)s1,x,5.8,32.0,24.1,34.3*,-11.0,>50
N#CC1=C(N)SC(N)=C(C#N)C1c1cccc(O)c1,1.7,2.6,31.5,23.3,21.7*,-8.2,>50
CCc1ccc(C(C)NC(=O)c2ccc(F)cc2)cc1 (stereo not given),x,5.4,-1.7,0.7,0.5,-1.2,x
CCOC(=O)Nc1ccc2c(COC(=O)CNS(=O)(=O)c3ccc(NC(C)=O)cc3)cc(=O)oc2c1,0.2,-67.2,-2.1,-0.1,-0.5,-4.3,x
Cc1c(CCC(=O)NCCCN2CCCC2=O)c(=O)oc2c(C)c(O)ccc12,x,-118.8,x,x,33.1*,2.3,16.3*
O=C1/C(=C/c2cccs2)Sc2ccccc21,-15.0,x,-2.8,-1.1,18.8*,x,u
COc1ccc(CNC(=O)c2ccc(NS(=O)(=O)c3c(C)noc3C)cc2)cc1,-4.2,5.2,4.0,-1.9,2.1,-1.8,x
CC(NS(=O)(=O)c1ccc(Br)cc1F)[C@H](O)c1ccccc1 (stereo not given in full),-6.2,x,x,x,x,x,x
SMILES,CaV13 ICDI inh,HDAC3 inhib,Runt-SMMHC FRET,Runt-CBFb FRET,RanGTP-Imp inh,LANA-H2A inh,YIC FRET counter
O=C1NC(c2ccc(Br)cc2)Nc2sc3c(c21)CCC3 (stereo not given),-3.3,-2.9,-10.8,10.2,-3.9,-7.8,x
Cc1ccc(C(=O)C2(C)C3c4cc(Br)ccc4OC(=O)C32C(=O)c2ccco2)cc1 (stereo not given),x,10.6,0.9,-0.5,5.2,5.4,x
O=C1NC(c2ccc3c(c2)OCO3)Nc2ccccc21 (stereo not given),x,-1.3,5.1,-0.1,-4.6,-1.6,x
Cc1ccccc1N/N=C1\CCCNC1=O,x,5.0,-1.5,-6.8,-0.5,3.0,x
O=C(O)CCC(=O)N1CCc2cc(S(=O)(=O)NCc3cccs3)ccc21,-8.2,-6.7,-2.3,-1.0,6.4,-3.3,x
C=CCN1C=CC(=CC=C(C#N)C#N)C=C1,-5.1,21.2,-49.8,-25.8,20.9*,-27.7,16.6*
O=C(NC1CCCCCC1)C1c2ccccc2C(=O)N1Cc1cccnc1 (stereo not given),-8.7,7.0,0.5,-0.5,-0.3,-1.6,x
O=C(CN(C(=O)c1csnn1)c1ccc(F)cc1)NCc1ccc(F)cc1,-4.9,1.1,-0.2,2.2,-1.6,-0.2,x
O=C(Nc1ccc(S(=O)(=O)NC2=NCCCCC2)cc1)c1ccco1,-6.2,-8.4,0.3,-1.0,-2.1,3.9,x
Cc1ccc(-c2c(C#N)c(N)nc3c2CCCC3)s1,-4.5,2.0,7.4,7.1,21.6*,-3.4,27.1*
COc1ccc(Oc2nc3c(C)cccn3c(=O)c2/C=C(\C#N)C(N)=O)cc1,-3.7,-25.2,82.3*,34.0,21.8*,0.1,6*
CCCn1c(SCC(=O)c2c(N)n(C3CC3)c(=O)[nH]c2=O)nnc1-c1ccncc1,-6.1,8.1,x,x,x,6.3,x
COc1ccccc1NC(=O)C(C)N(C)CCOc1ccccc1 (stereo not given),-1.9,3.5,x,x,6.9,-4.7,x
CCCc1cc(=O)oc2cc(OCC(=O)NCCCN3CCOCC3)c(Cl)cc12,-5.3,1.2,x,x,-2.2,1.0,x
CCC(/C=N/NC(=O)C1COc2ccccc2O1)CC (stereo not given),-6.6,-3.0,-0.7,1.6,u,0.9,x
C=CCN1C(=O)/C(=C\c2ccc(OC(=O)c3ccco3)c(OC)c2)SC1=S,-5.5,3.0,-7.8,-4.8,18.7*,-2.3,>50
Cc1cccc(NC(=O)CCc2ccc(N3C(N)=NC(N)=NC3(C)C)cc2)c1,-6.3,x,x,x,x,x,x
CC1Cc2cc(S(=O)(=O)NCc3ccccc3)ccc2N1C(=O)C1CC1 (stereo not given),-3.8,-3.3,x,x,18.2*,6.8,>50
O=S(=O)(Cc1ccc(Cl)cc1)NCc1cccnc1,-4.2,-8.0,-8.6,0.9,-4.1,-2.8,x
CC(C)NC(=O)NC(=O)COC(=O)c1ccccc1O,2.2,2.4,-0.8,-1.6,15.5*,-4.6,>50

# Assay outcomes (PubChem BioAssay)
